Hits are enriched below; roughly 1.4% of the tested compounds scored in any of these assays.
Diaphorase act – counter-screen for diaphorase-based assays: diaphorase activators and chemical reducers. activation factor at 20 µM. AID 1229. 190,000 tested, 0.005% active. Diaphorase/resazurin coupled assay, resorufin fluorescence, 16 min; active compounds read high; 1 = vehicle wells, 0 = NADH-free wells;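 active = diaphorase activity raised at least twofold by the compound at 20 µM; inactive = activation factor below 2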
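Test system: Clostridium kluyveri diaphorase, purified enzyme. Buffer or medium: 50 mM HEPES pH 7.4 buffer plus MgCl2 and Tween 20. Also added: 0.114 mM NADH and 0.1 mM resazurin, final amounts. Dosing: compound 20 µM once, DMSO 1%. Schedule: 16 min enzyme reaction, ambient temperature. Detection: fluorescence of resorufin, 544 nm excitation, 590 nm emission.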
Diaphorase inh – counter-screen for diaphorase-based assays: diaphorase inhibitors and chemical oxidizers; 190,000 tested, 0.69% active; diaphorase resazurin-to-resorufin fluorescence, NADH, 16 min; bacterial (C. kluyveri) enzyme, not human; inhibition, % at 20 µM;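 active = primary screen inhibition at 20 µM above a set limit, cut at about 50% in these data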;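 note: plate controls were DMSO with full reaction for no effect and wells lacking NADH for full effect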
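Assay system: diaphorase enzyme from Clostridium kluyveri; Input: enzyme working solution with 0.14 U/mL diaphorase; Timing: 16 min at room temperature; Technique: resorufin fluorescence, excitation 544 nm, emission 590 nm; Benchmarks: positive control minus NADH, DMSO neutral control.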
ATG4B inh – inhibitors of human ATG4B cysteine protease; inhibition, % at 8.33 µM; 340,000 tested, 0.51% active; ATG4B cleavage of LC3-PLA2, NBD-HPC fluorescence, 1 h; Q9Y4P1; in the data active = inhibition above about 40%
Target sequence (Q9Y4P1 whole entry, looked up): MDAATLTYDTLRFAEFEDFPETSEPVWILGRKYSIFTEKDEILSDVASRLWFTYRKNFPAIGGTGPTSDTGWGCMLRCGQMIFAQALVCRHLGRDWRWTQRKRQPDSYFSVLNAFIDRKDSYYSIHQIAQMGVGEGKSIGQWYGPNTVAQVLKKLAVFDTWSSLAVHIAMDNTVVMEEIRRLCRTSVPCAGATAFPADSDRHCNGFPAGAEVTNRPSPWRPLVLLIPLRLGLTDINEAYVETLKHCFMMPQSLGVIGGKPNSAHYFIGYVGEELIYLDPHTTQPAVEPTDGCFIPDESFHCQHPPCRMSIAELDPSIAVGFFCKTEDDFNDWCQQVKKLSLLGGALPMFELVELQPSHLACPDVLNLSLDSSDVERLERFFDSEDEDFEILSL
HKDC1 inh – HKDC1 (human) hexokinase inhibition; Q2TB90; recombinant HKDC1, G6PDH/diaphorase resazurin coupled fluorescence; inhibition, % at 20 µM; 340,000 tested, 0.16% active;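 active = inhibition above about 35% when tested at 20 µM, limit read from the data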;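 note: plate controls were DMSO wells with enzyme for no effect and DMSO wells lacking enzyme for full effect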
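Test system: recombinant HKDC1 (HK5) hexokinase enzyme, produced in-house / Doses: 20 µM test compound, 1% DMSO / Timing: 90 min, room temperature / Detection: G6PDH/diaphorase-coupled fluorescence, 1 mM NADP, 100 µM resazurin, 525/613 nm / Control set: DMSO wells with and without enzyme mix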
Fh CTSL1 inh – counter-screen for PFM18AAP inhibitors: inhibitors of F. hepatica cathepsin L1; inhibition, % at 5.96 µM; recombinant F. hepatica cathepsin L1, Z-Leu-Arg-MCA fluorescence; 300,000 tested, 0.49% active;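 active = inhibition above the mean of all tested compounds plus 3 SD, set per screening campaign, cut at about 17% in these data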;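 note: 0% = plate median of test compound wells and 100% = 1 µM Z-Phe-Ala-diazomethylketone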
An asterisk follows results filed as active; nt = no result shown.

SMILES | Diaphorase act | Diaphorase inh | ATG4B inh | HKDC1 inh | Fh CTSL1 inh
C[C@@H]1O[C@@H](OC[C@H]2O[C@@H](Oc3c(-c4ccc(O)c(O)c4)oc4cc(O)cc(O)c4c3=O)[C@H](O)[C@@H](O)[C@@H]2O)[C@H](O)[C@H](O)[C@H]1O | 0.3 | 71* | 5 | 0 | 2
O=C1C(Cl)=C(N2CCOCC2)C(=O)N1c1cccc(Cl)c1 | 1.1 | -6 | 4 | -3 | 57*
Cc1ccccc1Nc1nc(N)nc(CSc2nnc(-c3ccccc3)n2C)n1 | 1.2 | -15 | 1 | 0 | 2
COc1ccc(-n2c(N)c(C(=O)NCc3ccco3)c3nc4ccccc4nc32)cc1 | 0.5 | 54* | -29 | 10 | 3
O=C(CNC(=O)c1cccc(F)c1)OCc1cc(=O)n2cc(Br)ccc2n1 | 0.9 | 5 | -10 | 2 | 17*
O=C(Cn1ncc2c(=O)oc3ccccc3c21)N(Cc1ccco1)C1CCCCC1 | 0.7 | 31 | -9 | -4 | 44*
O=C(CN(Cc1ccccc1)C(=O)CCl)c1cccc(Br)c1 | nt | nt | 2 | 9 | 75*
Oc1ccc(/C=N/NC(=S)N2CCOCC2)cc1 | 0.9 | 12 | -1 | -26 | 17*
CCC1=Nc2cc(C(=O)NCc3ccco3)ccc2Sc2ccc(C)cc21 | 0.8 | 18 | 51* | 17 | 0
CC(NC(=O)c1cc(S(=O)(=O)N2CCOCC2)cn1C)c1ccccc1 (stereo not given) | nt | nt | 1 | -3 | 0
CC(C)(C)OC(=O)N1CCCC(C(=O)Nc2ccc(C(=O)NCc3ccccc3)cc2)C1 (stereo not given) | nt | nt | 1 | -2 | nt
CS(=O)(=O)NCCSCc1ccccc1 | 0.9 | 12 | -1 | -4 | 19*
CC(OC(=O)CCc1nc2ccccc2c(=O)[nH]1)C(=O)Nc1cccc(C(F)(F)F)c1 (stereo not given) | nt | nt | -8 | -5 | nt
CCOC(=O)c1c(NC(=O)C2C3CCC(O3)C2C(=O)O)sc2c1CCC(CC)C2 (stereo not given) | 0.5 | 55* | -6 | 1 | 3
O=[N+]([O-])c1ccccc1N/N=C1\CC2CC=CC12 (stereo not given) | 0.4 | 61* | 5 | -2 | -1
O=Cc1[nH]c2ccccc2c1N(C(=O)CCl)c1ccc([N+](=O)[O-])cc1 | nt | nt | -3 | 22 | 2
O=C(CCN1C(=O)/C(=C\c2ccccc2)SC1=S)Nc1ccc(C(=O)O)cc1 | nt | nt | 3 | 10 | 10
CC1CN(S(=O)(=O)c2cccc(C(=O)NCC(c3cccs3)N3CCOCC3)c2)CC(C)O1 (stereo not given) | nt | nt | 6 | 1 | nt
N#Cc1c(-c2ccccc2)nc(SCC(=O)N(c2ccccc2)c2ccccc2)[nH]c1=O | 0.9 | 9 | 13 | 0 | 1
Nc1ccc(S(=O)(=O)Nc2nccc(/C=C/c3cccc(Br)c3)n2)cc1 | nt | nt | -4 | -3 | 2
COc1ccc(Nc2nc(C)cc(=O)[nH]2)cc1 | 1 | 3 | 4 | 2 | 1
CN1CCN(CC(=O)N2N=C(c3cccs3)CC2c2ccco2)CC1 (stereo not given) | 1.1 | -5 | 9 | -11 | 0
CC(=O)n1c2ccccc2c2ccccc21 | 0.9 | 13 | -10 | -5 | -3
COc1ccc(CCC(=O)OCC(=O)Nc2c(C)n(C)n(-c3ccccc3)c2=O)cc1 | nt | nt | 1 | 4 | nt
CCC(=O)OCCNc1cc(Sc2nc3ccccc3s2)c2nonc2c1[N+](=O)[O-] | 0.4 | 58* | 3 | 14 | 3
SMILES | Diaphorase act | Diaphorase inh | ATG4B inh | HKDC1 inh | Fh CTSL1 inh
CCC(C)N(C(=O)COc1ccc(NC(C)=O)cc1)C1CCS(=O)(=O)C1 (stereo not given) | 0.9 | 6 | -9 | -11 | -3
CCCCCCCCn1ccc(=N)cc1 | nt | nt | -3 | -8 | 0
CCCCCCn1c(Br)nc2c1c(=O)n(C)c(=O)n2C | 1 | 1 | 0 | -8 | 35*
CCc1ccc(NS(=O)(=O)c2c(C(=O)N3CCOCC3)c(C)n(C)c2C)cc1 | nt | nt | 4 | -7 | 0
CC1CCN(CC(=O)Nc2ccccc2C(=O)c2ccccc2)CC1 | 0.9 | 14 | -9 | -6 | 2
COc1ccc(CSCCNC(=S)Nc2ccccc2)cc1Cl | 0.9 | 15 | 13 | 3 | 3
CC(NC(=O)CCc1nc2cc(S(=O)(=O)N3CCOCC3)ccc2n1C)c1ccc(S(N)(=O)=O)cc1 (stereo not given) | nt | nt | 1 | -1 | 1
Cc1cc2nccc(-c3ccc(OCCCF)cc3)n2n1 | nt | nt | 1 | -2 | -4
CC(C)(C)C(=O)NC(=S)Nc1sc2c(c1C(N)=O)CCC2 | 0.5 | 50* | 5 | 5 | -2
Cc1ccc2c(c1)N(CC(=O)N1CCCCC1C)C(=O)CO2 (stereo not given) | nt | nt | 3 | -6 | 0
Cc1cc2cc(C)c3nnc(SCC(=O)N4CCN(C(=O)c5ccco5)CC4)n3c2cc1C | nt | nt | -37 | 15 | -2
CCCSc1cc(NCCOC(=O)CCC)c([N+](=O)[O-])c2nonc12 | 0.5 | 51* | 6 | 7 | 1
CC(C)c1ccc(NC2CCCN(C(=O)c3cccnc3)C2)cc1 (stereo not given) | nt | nt | 24 | 0 | 2
COc1ccc(CN2[C@@H](CC(C)=O)c3cc(C(F)(F)F)ccc3S2(=O)=O)cc1 | nt | nt | -7 | -1 | 17*
CCc1ccc(S(=O)(=O)/N=C2\C=C(NS(=O)(=O)c3ccccc3)C(=O)c3ccccc32)cc1 | nt | nt | -1 | 28 | nt
Cc1ccc(C(=O)C2=C(O)C(=O)N(Cc3ccco3)C2c2cccc(Br)c2)o1 (stereo not given) | nt | nt | 5 | 18 | 18*
COc1ccc(-c2noc(CSc3nc4ccccc4c(=O)n3-c3ccccc3)n2)cc1 | 0.8 | 18 | 2 | -1 | 2
COc1cccc(CNC(=S)Nc2cc(C)ccc2C)c1 | 0.9 | 6 | 5 | -4 | -1
O=C(O)/C=C/C(=O)N1N=C(c2ccco2)CC1c1ccco1 (stereo not given) | nt | nt | -3 | -2 | 35*
CC(C)N1CCc2c(sc(NC(=O)c3cc4cc([N+](=O)[O-])ccc4s3)c2C(N)=O)C1 | 0.3 | 67* | -14 | 24 | nt
O=C(NC1(O)C(=O)c2ccccc2C1=O)c1ccc(C(F)(F)F)cc1 | nt | nt | 5 | -6 | 57*
CC(O)(Cc1cccnc1)c1cccs1 (stereo not given) | nt | nt | 0 | -1 | nt
Cc1cc(N(CN2CCCC2=O)C(=O)c2ccc(OC(C)C)cc2)no1 | 0.9 | 10 | -30 | -7 | 19*
O=C1C2CC=C(Cl)CC2C(=O)N1CCc1c[nH]c2ccccc12 (stereo not given) | 0.9 | 6 | 1 | -5 | 5
O=C(NNC(=O)c1ccccc1O)c1cccc(Br)c1 | nt | nt | 4 | -11 | -4
CN(C=O)c1ccc(CSc2ccccc2)cc1 | nt | nt | 0 | -9 | nt
Cc1ccc(N(C(=O)c2snc(C(N)=O)c2N)C(C(=O)NC2CCCC2)c2ccncc2)cc1 (stereo not given) | nt | nt | 1 | 5 | 0
